Reference: ChEMBL document CHEMBL4811308, “Design, synthesis and broad spectrum antibreast cancer activity of diarylindoles via induction of apoptosis in aggressive breast cancer cells” (Bioorg Med Chem, 2021)

Legend:
Assay type in all cases: organism-based
[1] = Acute toxicity in Swiss albino mouse assessed as RBC level at 50 mg/kg, po administered once and observed for 7 days (reference value: 9.21 +/- 0.32 /mm3); conditions: in vivo, 168 h, time 7 day
[2] = Acute toxicity in Swiss albino mouse assessed as relative kidney weight at 5 to 300 mg/kg, po administered once and observed for 7 days; conditions: in vivo, 168 h, dose 5-300 mg/kg, time 7 day
In short: (§1)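 Acute oral toxicity per OECD guideline 423; mice 20–25 g, 3 male + 3 female per group, acclimatized 7 days at 22 ± 5 °C, 12 h light/dark. Compound dissolved in minimal DMSO, diluted in 0.7% CMC, single oral dose of 5, 50 or 300 mg/kg; controls given vehicle only. Clinical signs checked hourly on dosing day, then daily. Samples and body weights taken on day 7.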

[3] = Acute toxicity in Swiss albino mouse assessed as absolute lungs weight at 5 to 300 mg/kg, po administered once and observed for 7 days; conditions: in vivo, 168 h, dose 5-300 mg/kg, time 7 day; in short: as §1
[4] = Acute toxicity in Swiss albino mouse assessed as albumin at 5 mg/kg, po administered once and observed for 7 days (reference value: 1.62 +/- 0.09 g/dl); conditions: in vivo, 168 h, time 7 day
[5] = Acute toxicity in Swiss albino mouse assessed as absolute heart weight at 5 to 300 mg/kg, po administered once and observed for 7 days; conditions: in vivo, 168 h, dose 5-300 mg/kg, time 7 day; in short: as §1
[6] = Acute toxicity in Swiss albino mouse assessed as hemoglobin level at 5 mg/kg, po administered once and observed for 7 days (reference value: 17.35 +/- 0.3 gm/dl); conditions: in vivo, 168 h, time 7 day
[7] = Acute toxicity in Swiss albino mouse assessed as albumin at 50 mg/kg, po administered once and observed for 7 days (reference value: 1.62 +/- 0.09 g/dl); conditions: in vivo, 168 h, time 7 day
[8] = Acute toxicity in Swiss albino mouse assessed as bilirubin level at 5 mg/kg, po administered once and observed for 7 days (reference value: 0.44 +/- 0.06 mg/dl); conditions: in vivo, 168 h, time 7 day
[9] = Acute toxicity in Swiss albino mouse assessed as relative lungs weight at 5 to 300 mg/kg, po administered once and observed for 7 days; conditions: in vivo, 168 h, dose 5-300 mg/kg, time 7 day; in short: as §1
[10] = Acute toxicity in Swiss albino mouse assessed as WBC level at 300 mg/kg, po administered once and observed for 7 days (reference value: 8.55 +/- 2.71 /mm3); conditions: in vivo, 168 h, time 7 day
[11] = Acute toxicity in Swiss albino mouse assessed as protein level at 300 mg/kg, po administered once and observed for 7 days (reference value: 2.01 +/- 0.11 mg/ml); conditions: in vivo, 168 h, time 7 day
[12] = Acute toxicity in Swiss albino mouse assessed as creatinine level at 5 mg/kg, po administered once and observed for 7 days (reference value: 0.11 +/- 0.03 mg/dL); conditions: in vivo, 168 h, time 7 day
[13] = Acute toxicity in Swiss albino mouse assessed as ALP level at 300 mg/kg, po administered once and observed for 7 days (reference value: 123.22 +/- 16.04 U/L); conditions: in vivo, 168 h, time 7 day
[14] = Acute toxicity in Swiss albino mouse assessed as cholesterol level at 300 mg/kg, po administered once and observed for 7 days (reference value: 122.05 +/- 8.12 mg/dl); conditions: in vivo, 168 h, time 7 day
[15] = Acute toxicity in Swiss albino mouse assessed as hemoglobin level at 300 mg/kg, po administered once and observed for 7 days (reference value: 17.35 +/- 0.3 gm/dl); conditions: in vivo, 168 h, time 7 day
[16] = Acute toxicity in Swiss albino mouse assessed as body weight at 50 mg/kg, po administered once and observed for 7 days (reference value: 22.75 +/- 0.93 gm); conditions: in vivo, 168 h, time 7 day
[17] = Acute toxicity in Swiss albino mouse assessed as triglyceride level at 300 mg/kg, po administered once and observed for 7 days (reference value: 81.12 +/- 7.75 mg/dl); conditions: in vivo, 168 h, time 7 day
[18] = Acute toxicity in Swiss albino mouse assessed as SGPT level at 300 mg/kg, po administered once and observed for 7 days (reference value: 12.65 +/- 2.98 U/L); conditions: in vivo, 168 h, time 7 day

SMILES	Activity [1]	Activity [2]	Activity [3]	Activity [4]	Activity [5]	Activity [6]	Activity [7]	Activity [8]	Activity [9]	Activity [10]	Activity [11]	Activity [12]	Activity [13]	Activity [14]	Activity [15]	Activity [16]	Activity [17]	Activity [18]
COc1ccc2c(c1)c(Cc1ccc(OCCN(C)C)cc1)c(-c1cc(OC)c(OC)c(OC)c1)n2Cc1ccc(OCCN(C)C)cc1	8.72 million/mm3	Non-Toxic	Non-Toxic	1.52 g/dL	Non-Toxic	16.59 g/dL	1.43 g/dL	0.3 mg/dL	Non-Toxic	5.53 thousands/mm3	1.93 mg/mL	0.12 mg/dL	98.7 U/L	132.33 mg/dL	15.96 g/dL	21.31 g	91.2 mg/dL	16 U/L
COc1ccc2c(c1)c(Cc1ccc(OC(C)CN(C)C)cc1)c(-c1cc(OC)c(OC)c(OC)c1)n2Cc1ccc(OC(C)CN(C)C)cc1 (stereo unspecified)	8.67 million/mm3	Non-Toxic	Non-Toxic	1.48 g/dL	Non-Toxic	15.83 g/dL	1.29 g/dL	0.34 mg/dL	Non-Toxic	5.6 thousands/mm3	1.66 mg/mL	0.12 mg/dL	74.12 U/L	108.72 mg/dL	15.54 g/dL	23.48 g	86.58 mg/dL	19.12 U/L
